The source of these data is ChEMBL document CHEMBL4392868, “Cytotoxic Tigliane Diterpenoids from Croton damayeshu” (J Nat Prod, 2019).

The subject of test [1] is HL-60. Description: Cytotoxicity against human HL60 cells measured after 72 hrs by CCK8 assay. The test is classed as functional, cell-based. Particulars: HL-60, 72 h. Summed up:
(§1)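 Human tumor cell lines A549 and HL-60 were assayed in vitro for cytotoxicity by the CCK-8 colorimetric method. Adriamycin served as the positive control, and IC50 values are reported in μM.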
(Tetrazolium dyes change colour on reduction, which living cells bring about.)

For test [2], the system named is A549. Description: Cytotoxicity against human A549 cells measured after 72 hrs by CCK8 assay. The class given is functional, cell-based. Particulars: A549, 72 h. Summed up: as §1
The subject of test [3] is A549. Put plainly: Cytotoxicity against human A549 cells assessed as inhibition of cell growth at 10 uM measured after 72 hrs by CCK8 assay relative to control. The test is classed as functional. Particulars: A549, 72 h.
Test [4] has as its system HL-60. Put plainly: Cytotoxicity against human HL60 cells assessed as inhibition of cell growth at 10 uM measured after 72 hrs by CCK8 assay relative to control. Particulars: HL-60, 72 h. The class given is functional.

pIC50: −log10 of the molar value. Counter-ions that a name gives are not always drawn.

Regarding `C/C=C(\C)C(=O)O[C@@H]1[C@@H](C)[C@]2(O)[C@@H]3C=C(C)C(=O)[C@@H]3CC(CO)=C[C@H]2[C@@H]2C(C)(C)[C@]12OC(=O)C(C)C`, the values for the pIC50 in the test with HL-60 [1] and in the test on A549 [2] were 5.74 and 5.72, respectively.
On to `C/C=C(\C)C(=O)O[C@@H]1[C@@H](C)[C@]2(O)[C@@H]3C=C(C)C(=O)[C@@H]3CC(CO)=C[C@H]2[C@@H]2C(C)(C)[C@]12OC(C)=O`, for which the inhibition at 10 µM in the test with A549 [3] and in the test with HL-60 [4] was under 50% in each case.
`CC1=C[C@@H]2[C@@H](CC(CO)=C[C@H]3[C@@H]4C(C)(C)[C@]4(OC(=O)C(C)C)[C@H](O)[C@@H](C)[C@]23O)C1=O`: the inhibition at 10 µM in the test with A549 [3] and with HL-60 [4] was under 50% in each case.
For the compound `CC[C@H](C)C(=O)O[C@@]12[C@H](O)[C@@H](C)[C@]3(O)[C@@H]4C=C(C)C(=O)[C@@H]4CC(CO)=C[C@H]3[C@@H]1C2(C)C`, the inhibition at 10 µM in the test on A549 [3] and in the test with HL-60 [4] was under 50% throughout.
For `C/C=C(\C)C(=O)O[C@@H]1[C@@H](C)[C@]2(O)[C@@H]3C=C(C)C(=O)[C@@H]3CC(CO)=C[C@H]2[C@@H]2C(C)(C)[C@]12OC(=O)[C@@H](C)CC`, the inhibition at 10 µM in the test on HL-60 [4] was under 50%. This compound also gave a pIC50 with A549 [2] of 4.74.
As for `CC1=C[C@@H]2[C@@H](CC(C=O)=C[C@H]3[C@@H]4C(C)(C)[C@]4(OC(=O)C(C)C)[C@H](O)[C@@H](C)[C@]23O)C1=O`, the inhibition at 10 µM in the test with A549 [3] and in the test with HL-60 [4] was under 50% throughout.
For the compound `CC[C@H](C)C(=O)O[C@@H]1[C@@H](C)[C@]2(O)[C@@H]3C=C(C)C(=O)[C@@H]3CC(CO)=C[C@H]2[C@@H]2C(C)(C)[C@]12OC(=O)[C@@H](C)CC`, the values for the pIC50 with HL-60 [1] and with A549 [2] were 4.72 and 5.34, respectively.
In the case of `CC[C@H](C)C(=O)O[C@@]12[C@H](OC(=O)c3ccccc3)[C@@H](C)[C@]3(O)[C@@H]4C=C(C)C(=O)[C@@H]4CC(CO)=C[C@H]3[C@@H]1C2(C)C`, the pIC50 is 4.64 in the test with HL-60 [1] and 5.39 in the test on A549 [2].
Turning to `C/C=C(\C)C(=O)O[C@@H]1[C@@H](C)[C@]2(O)[C@@H]3C=C(C)C(=O)[C@@H]3CC(C=O)=C[C@H]2[C@@H]2C(C)(C)[C@]12OC(=O)[C@@H](C)CC`, the pIC50 is 5.62 in the test with HL-60 [1] and 5.89 with A549 [2].
Turning to `CC[C@H](C)C(=O)O[C@@]12[C@H](O)[C@@H](C)[C@]3(O)[C@@H]4C=C(C)C(=O)[C@@H]4CC(C=O)=C[C@H]3[C@@H]1C2(C)C`, the inhibition at 10 µM with HL-60 [4] is under 50%. The same compound showed a pIC50 with A549 [2] of 6.05.
In the case of `CC1=C[C@@H]2[C@@H](CC(CO)=C[C@H]3[C@@H]4C(C)(C)[C@]4(OC(=O)[C@@H](C)[C@@H](C)O)[C@H](O)[C@@H](C)[C@]23O)C1=O`, the inhibition at 10 µM in the test on A549 [3] and in the test with HL-60 [4] was under 50% in each case.
Consider `C/C=C(\C)C(=O)O[C@@H]1[C@@H](C)[C@]2(O)[C@@H]3C=C(C)C(=O)[C@@H]3CC(CO)=C[C@H]2[C@@H]2C(C)(C)[C@]12OC(=O)[C@@H](C)[C@@H](C)O`, for which the inhibition at 10 µM with A549 [3] and in the test with HL-60 [4] was under 50% in each case.
Turning to `CC[C@H](C)C(=O)O[C@@H]1[C@@H](C)[C@]2(O)[C@@H]3C=C(C)C(=O)[C@@H]3CC(CO)=C[C@H]2[C@@H]2C(C)(C)[C@]12OC(=O)C(C)C`, the inhibition at 10 µM in the test on HL-60 [4] is under 50%. In the test with A549 [2], this compound gave a pIC50 of 5.43.
As to `COc1cccc2c1C(=O)c1c(O)c3c(c(O)c1C2=O)C[C@@](O)(C(=O)CO)C[C@@H]3O[C@H]1C[C@H](N)[C@H](O)[C@H](C)O1` [DOXORUBICIN HYDROCHLORIDE], the pIC50 was 7.10 in the test with HL-60 [1] and 6.40 with A549 [2].

As a reminder, the pIC50 is the negative decadic logarithm of the IC50, by convention in mol/L. Usually inhibition stands for the change of the read-out against control, counted positive when it falls.
